# Key:
# Settings in all cases: stereoisomer not certain
# UniProt Q8VFP5 = molecular target: T1, UniProt Q8VFP5
# T1 sequence (whole entry): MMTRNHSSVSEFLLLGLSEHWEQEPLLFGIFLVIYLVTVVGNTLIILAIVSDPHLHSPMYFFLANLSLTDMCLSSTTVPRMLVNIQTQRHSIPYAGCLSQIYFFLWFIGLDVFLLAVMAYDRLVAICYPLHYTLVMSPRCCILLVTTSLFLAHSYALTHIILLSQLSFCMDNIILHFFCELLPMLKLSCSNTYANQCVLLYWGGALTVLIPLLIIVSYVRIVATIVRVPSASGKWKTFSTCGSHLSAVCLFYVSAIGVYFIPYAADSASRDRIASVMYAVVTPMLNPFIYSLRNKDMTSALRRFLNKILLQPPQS
# Summary of the method: (§1)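 Each receptor–molecule pair is labelled responsive or non-responsive (inactive) according to whether the original authors judged the measured signal statistically different from baseline. The data were taken from the main text and supplementary material of published papers and checked for typos and inconsistencies. Assay methods differed by source, with transient luciferase assays in mammalian cell lines being common.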
# UniProt Q8VFZ6 = molecular target: T2, UniProt Q8VFZ6
# T2 sequence (whole entry): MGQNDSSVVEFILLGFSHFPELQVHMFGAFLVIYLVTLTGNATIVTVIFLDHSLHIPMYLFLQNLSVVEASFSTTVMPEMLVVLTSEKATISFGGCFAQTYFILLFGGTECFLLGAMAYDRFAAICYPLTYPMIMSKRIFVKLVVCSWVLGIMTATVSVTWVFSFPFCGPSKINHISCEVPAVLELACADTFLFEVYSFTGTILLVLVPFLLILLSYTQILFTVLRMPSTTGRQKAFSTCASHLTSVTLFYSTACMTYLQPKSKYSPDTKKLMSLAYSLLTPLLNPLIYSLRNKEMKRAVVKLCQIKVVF
# Summary of the method: as §1
# UniProt Q8VG01 = molecular target: T3, UniProt Q8VG01
# T3 sequence (whole entry): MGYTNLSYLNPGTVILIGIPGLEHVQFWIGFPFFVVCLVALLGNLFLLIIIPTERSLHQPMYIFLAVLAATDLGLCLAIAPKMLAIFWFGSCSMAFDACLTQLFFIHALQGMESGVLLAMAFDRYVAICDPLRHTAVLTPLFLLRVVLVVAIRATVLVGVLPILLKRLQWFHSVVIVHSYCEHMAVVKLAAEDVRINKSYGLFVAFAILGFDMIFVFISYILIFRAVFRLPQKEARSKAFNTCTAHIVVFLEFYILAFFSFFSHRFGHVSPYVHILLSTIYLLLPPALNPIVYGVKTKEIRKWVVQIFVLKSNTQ
# Summary of the method: as §1
# UniProt Q8VG22 = molecular target: T4, UniProt Q8VG22
# T4 sequence (whole entry): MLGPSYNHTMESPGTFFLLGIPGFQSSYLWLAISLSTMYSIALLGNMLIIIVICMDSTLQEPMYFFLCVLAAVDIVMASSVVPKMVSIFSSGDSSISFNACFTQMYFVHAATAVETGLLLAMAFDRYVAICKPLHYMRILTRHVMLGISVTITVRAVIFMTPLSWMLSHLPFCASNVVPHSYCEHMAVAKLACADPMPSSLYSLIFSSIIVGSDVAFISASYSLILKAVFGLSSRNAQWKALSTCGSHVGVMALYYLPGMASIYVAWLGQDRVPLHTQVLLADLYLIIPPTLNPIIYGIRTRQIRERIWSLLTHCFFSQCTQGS
# Summary of the method: as §1
# UniProt Q8VG27 = molecular target: T5, UniProt Q8VG27
# T5 sequence (whole entry): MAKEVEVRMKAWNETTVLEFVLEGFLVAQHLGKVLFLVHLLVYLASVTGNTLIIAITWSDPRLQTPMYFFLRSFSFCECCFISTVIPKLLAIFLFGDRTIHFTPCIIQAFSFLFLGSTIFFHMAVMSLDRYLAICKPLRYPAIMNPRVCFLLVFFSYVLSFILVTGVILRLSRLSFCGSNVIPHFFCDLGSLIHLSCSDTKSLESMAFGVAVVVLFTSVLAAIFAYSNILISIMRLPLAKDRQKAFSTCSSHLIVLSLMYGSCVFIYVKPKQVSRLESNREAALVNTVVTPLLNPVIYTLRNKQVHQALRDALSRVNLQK
# Summary of the method: as §1
# UniProt Q8VG49 = molecular target: T6, UniProt Q8VG49
# T6 sequence (whole entry): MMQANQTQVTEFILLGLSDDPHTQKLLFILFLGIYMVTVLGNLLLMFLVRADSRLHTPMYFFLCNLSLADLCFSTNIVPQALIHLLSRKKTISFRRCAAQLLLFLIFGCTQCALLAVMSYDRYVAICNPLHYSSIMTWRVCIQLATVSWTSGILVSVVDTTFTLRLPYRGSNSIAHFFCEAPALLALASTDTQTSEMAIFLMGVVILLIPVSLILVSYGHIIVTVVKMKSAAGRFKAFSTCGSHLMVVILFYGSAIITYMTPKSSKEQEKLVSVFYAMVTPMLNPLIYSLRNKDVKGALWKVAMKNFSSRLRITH
# Summary of the method: as §1
# UniProt Q8VG53 = molecular target: T7, UniProt Q8VG53
# T7 sequence (whole entry): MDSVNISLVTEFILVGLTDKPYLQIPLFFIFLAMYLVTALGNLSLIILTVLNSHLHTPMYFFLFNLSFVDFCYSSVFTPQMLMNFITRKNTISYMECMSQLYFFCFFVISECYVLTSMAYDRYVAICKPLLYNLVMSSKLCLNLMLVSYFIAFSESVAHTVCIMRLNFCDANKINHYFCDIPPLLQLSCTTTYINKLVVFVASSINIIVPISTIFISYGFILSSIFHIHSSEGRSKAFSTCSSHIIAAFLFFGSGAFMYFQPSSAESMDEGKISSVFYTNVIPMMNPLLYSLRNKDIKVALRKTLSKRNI
# Summary of the method: as §1
# UniProt Q8VG64 = molecular target: T8, UniProt Q8VG64
# T8 sequence (whole entry): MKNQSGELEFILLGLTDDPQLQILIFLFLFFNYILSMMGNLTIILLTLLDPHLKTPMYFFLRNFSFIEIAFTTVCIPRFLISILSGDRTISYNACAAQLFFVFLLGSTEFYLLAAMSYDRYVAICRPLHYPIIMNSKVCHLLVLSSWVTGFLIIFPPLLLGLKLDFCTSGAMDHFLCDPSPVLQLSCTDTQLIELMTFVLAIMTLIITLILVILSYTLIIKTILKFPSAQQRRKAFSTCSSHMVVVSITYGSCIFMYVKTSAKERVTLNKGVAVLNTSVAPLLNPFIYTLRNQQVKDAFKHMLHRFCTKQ
# Summary of the method: as §1
# UniProt Q8VG77 = molecular target: T9, UniProt Q8VG77
# T9 sequence (whole entry): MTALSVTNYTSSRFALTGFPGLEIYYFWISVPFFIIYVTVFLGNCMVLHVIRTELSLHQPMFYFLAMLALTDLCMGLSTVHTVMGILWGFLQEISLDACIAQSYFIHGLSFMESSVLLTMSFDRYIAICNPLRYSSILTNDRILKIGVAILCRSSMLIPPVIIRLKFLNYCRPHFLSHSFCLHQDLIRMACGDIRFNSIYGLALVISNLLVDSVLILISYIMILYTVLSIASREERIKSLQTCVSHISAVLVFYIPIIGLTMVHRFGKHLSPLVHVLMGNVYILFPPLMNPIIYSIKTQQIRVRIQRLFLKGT
# Summary of the method: as §1
# UniProt Q8VG96 = molecular target: T10, UniProt Q8VG96
# T10 sequence (whole entry): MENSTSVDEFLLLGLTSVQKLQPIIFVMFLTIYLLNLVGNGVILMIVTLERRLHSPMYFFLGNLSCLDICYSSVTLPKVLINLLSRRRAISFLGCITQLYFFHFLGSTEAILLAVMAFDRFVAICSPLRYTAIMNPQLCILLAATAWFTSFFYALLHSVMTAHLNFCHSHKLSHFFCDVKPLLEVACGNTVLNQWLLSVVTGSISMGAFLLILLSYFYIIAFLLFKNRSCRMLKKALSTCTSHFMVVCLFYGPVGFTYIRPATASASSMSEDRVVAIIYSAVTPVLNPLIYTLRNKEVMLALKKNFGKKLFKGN
# Summary of the method: as §1
# UniProt Q8VGB9 = molecular target: T11, UniProt Q8VGB9
# T11 sequence (whole entry): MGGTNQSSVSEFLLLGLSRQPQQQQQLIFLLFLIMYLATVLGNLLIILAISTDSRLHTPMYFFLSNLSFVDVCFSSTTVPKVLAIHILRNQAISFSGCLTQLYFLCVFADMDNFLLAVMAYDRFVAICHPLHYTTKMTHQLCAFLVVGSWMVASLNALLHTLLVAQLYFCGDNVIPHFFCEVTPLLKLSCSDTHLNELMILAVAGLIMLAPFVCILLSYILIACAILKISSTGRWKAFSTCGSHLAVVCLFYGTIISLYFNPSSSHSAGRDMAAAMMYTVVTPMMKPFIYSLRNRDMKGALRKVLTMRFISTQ
# Summary of the method: as §1
# UniProt Q8VG26 = molecular target: UniProt Q8VG26
# Summary of the method: as §1
# UniProt Q8VG28 = molecular target: UniProt Q8VG28
# Summary of the method: as §1
# 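Further: active if original authors judged signal statistically different from baseline.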
# Sequence of UniProt Q8VG26 (Q8VG26 as listed by the source): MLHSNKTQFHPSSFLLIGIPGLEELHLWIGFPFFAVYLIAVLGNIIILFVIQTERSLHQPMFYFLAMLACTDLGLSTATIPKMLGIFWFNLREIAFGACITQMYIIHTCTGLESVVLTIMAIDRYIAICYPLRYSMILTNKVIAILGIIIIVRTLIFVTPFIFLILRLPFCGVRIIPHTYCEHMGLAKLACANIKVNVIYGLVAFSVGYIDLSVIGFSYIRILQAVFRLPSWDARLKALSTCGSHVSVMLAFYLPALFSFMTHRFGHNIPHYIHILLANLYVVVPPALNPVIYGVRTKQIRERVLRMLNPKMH
# Sequence of UniProt Q8VG28 (Q8VG28 as listed by the source): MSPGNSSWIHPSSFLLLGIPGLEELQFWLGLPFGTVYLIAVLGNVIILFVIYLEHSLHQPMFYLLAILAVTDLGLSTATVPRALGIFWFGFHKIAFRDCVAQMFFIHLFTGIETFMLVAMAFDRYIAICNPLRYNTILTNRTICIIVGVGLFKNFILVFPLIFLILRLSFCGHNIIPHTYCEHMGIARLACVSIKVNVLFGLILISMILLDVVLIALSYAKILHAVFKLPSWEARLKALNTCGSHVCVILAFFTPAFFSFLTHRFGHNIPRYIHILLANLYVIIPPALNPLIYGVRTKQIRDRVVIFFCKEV
SMILES,odorant receptor agonist call (UniProt Q8VFP5),odorant receptor agonist call (UniProt Q8VFZ6),odorant receptor agonist call (UniProt Q8VG01),odorant receptor agonist call (UniProt Q8VG22),odorant receptor agonist call (UniProt Q8VG27),odorant receptor agonist call (UniProt Q8VG49),odorant receptor agonist call (UniProt Q8VG53),odorant receptor agonist call (UniProt Q8VG64),odorant receptor agonist call (UniProt Q8VG77),odorant receptor agonist call (UniProt Q8VG96),odorant receptor agonist call (UniProt Q8VGB9),odorant receptor agonist call (UniProt Q8VG26),odorant receptor agonist call (UniProt Q8VG28)
CCCC(=O)C(C)=O,inactive,inactive,inactive,active,inactive,inactive,inactive,inactive,inactive,inactive,inactive,–,–
CCCCC(=O)CC,inactive,inactive,inactive,inactive,inactive,inactive,inactive,inactive,inactive,inactive,inactive,–,–
CCCCCCC(C)=O,inactive,inactive,inactive,inactive,inactive,inactive,inactive,inactive,inactive,inactive,inactive,–,–
CC(C)=CCCC(C)CCO (configuration not stated),inactive,inactive,inactive,inactive,inactive,inactive,inactive,inactive,inactive,inactive,inactive,–,–
CCCCCCCC(C)=O,inactive,inactive,inactive,inactive,inactive,inactive,inactive,inactive,inactive,inactive,inactive,–,–
CCCCCCCCCS,inactive,active,inactive,inactive,inactive,active,inactive,inactive,inactive,inactive,inactive,–,–
CCCCCCO,inactive,inactive,inactive,active,inactive,inactive,inactive,inactive,inactive,inactive,active,inactive,inactive
CCCCCCCCC(=O)O,inactive,inactive,inactive,inactive,inactive,active,inactive,inactive,inactive,inactive,inactive,inactive,–
CC(C)=CCCC(C)=CCO,inactive,active,inactive,inactive,inactive,inactive,inactive,inactive,inactive,inactive,inactive,–,–
CCCCCCCCS,inactive,inactive,inactive,inactive,inactive,inactive,inactive,inactive,inactive,inactive,inactive,–,–
CCC(=O)O,inactive,inactive,inactive,inactive,inactive,inactive,inactive,inactive,inactive,inactive,inactive,–,–
c1ccccc1,inactive,inactive,inactive,inactive,inactive,inactive,inactive,inactive,inactive,inactive,inactive,–,–
CC(=O)OCC=C(C)C,inactive,inactive,inactive,inactive,inactive,inactive,inactive,inactive,inactive,inactive,inactive,–,–
C=C(C)C1CCC(C)C(=O)C1 (configuration not stated),inactive,inactive,inactive,active,inactive,inactive,inactive,inactive,inactive,inactive,inactive,–,–
CC(=O)OCc1ccccc1,inactive,inactive,inactive,active,inactive,inactive,inactive,inactive,inactive,inactive,inactive,–,–
CCCCCCCO,inactive,inactive,inactive,active,inactive,inactive,inactive,inactive,inactive,inactive,inactive,inactive,inactive
CCCCCCCCCO,inactive,inactive,inactive,inactive,inactive,inactive,inactive,inactive,inactive,inactive,inactive,inactive,inactive
CCCCCOC(=O)CCCCC,inactive,inactive,inactive,inactive,inactive,inactive,inactive,inactive,inactive,inactive,inactive,–,–
O=C(c1ccccc1)c1ccccc1,inactive,inactive,inactive,inactive,inactive,inactive,inactive,inactive,inactive,inactive,inactive,–,–
C=CCOC(=O)CCCCCC,inactive,inactive,inactive,inactive,inactive,inactive,inactive,inactive,inactive,inactive,inactive,–,–

# From the M2OR odorant receptor database
